Experimental data reported in ChEMBL document CHEMBL3758175, “Bis-isatin hydrazones with novel linkers: Synthesis and biological evaluation as cytotoxic agents” (Eur J Med Chem, 2016).

Experiments:
HepG2 [1] = experiment: Cytotoxicity against human HepG2 cells assessed as cell viability after 24 hrs by crystal violet staining assay; format: functional, cell-based; details: HepG2, 24 h
Summary of the method: (§1)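 Cells were kept as monolayers in RPMI-1640 with 10% heat-inactivated FCS and 50 µg/ml gentamycin at 37 °C under 5% CO2. They were seeded at 3,000 cells/well and, 24 h later, washed with PBS (pH 7.2). Ten dilutions in fresh medium were added for 24 h at 37 °C, with a 1% DMSO vehicle control. Survivors were stained with crystal violet, lysed with 33% acetic acid and read at 490 nm against untreated cells. IC50 was taken from graphic plots; mean of at least three experiments.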

[2] = Cytotoxicity against human HCT116 cells assessed as cell viability after 24 hrs by crystal violet staining assay; format: functional, cell-based; details: HCT-116, 24 h; summary of the method: as §1
MCF7 [3] = experiment: Cytotoxicity against human MCF7 cells assessed as cell viability after 24 hrs by crystal violet staining assay; format: functional, cell-based; details: MCF7, 24 h
HepG2 [4] = experiment: Cytotoxicity against human HepG2 cells assessed as growth inhibition after 72 hrs by Sulforhodamine B colorimetric assay; format: functional, cell-based; details: HepG2, 72 h
L1210 = experiment: Cytotoxicity against mouse L1210 cells assessed as cell growth inhibition by MTT assay; format: functional, cell-based
[5] = Cytotoxicity against human KB3-1 cells assessed as cell survival after 72 hrs by MTT assay; format: functional, cell-based; details: KB 3-1, 72 h
[6] = Cytotoxicity against human KBV1 cells assessed as cell survival after 72 hrs by MTT assay; format: functional, cell-based; details: KB-V1, 72 h
MCF7 [7] = experiment: Induction of apoptosis in human MCF7 cells at IC50 after 24 hrs by annexin V-FITC/propidium iodide staining based flow cytometry relative to control; format: functional
MCF7 [8] = experiment: Cell cycle arrest in human MCF7 cells assessed as accumulation at G2/M phase at IC50 after 24 hrs by flow cytometric analysis relative to control; format: functional
MCF7 [9] = experiment: Induction of apoptosis in human MCF7 cells assessed as viable cells at IC50 after 24 hrs by annexin V-FITC/propidium iodide staining based flow cytometry (reference value: 96.3%); format: functional
MCF7 [10] = experiment: Induction of apoptosis in human MCF7 cells assessed as late apoptotic cells at IC50 after 24 hrs by annexin V-FITC/propidium iodide staining based flow cytometry relative to control; format: functional
MCF7 [11] = experiment: Cell cycle arrest in human MCF7 cells assessed as decrease in cell level at G0/G1 phase at IC50 after 24 hrs by flow cytometric analysis relative to control; format: functional; design: scale not given: the % may be the effect or the level left
MCF7 [12] = experiment: Induction of apoptosis in human MCF7 cells assessed as necrotic cells at IC50 after 24 hrs by annexin V-FITC/propidium iodide staining based flow cytometry relative to control; format: functional
MCF7 [13] = experiment: Induction of apoptosis in human MCF7 cells assessed as early apoptotic cells at IC50 after 24 hrs by annexin V-FITC/propidium iodide staining based flow cytometry (reference value: 3.70%); format: functional
MCF7 [14] = experiment: Cell cycle arrest in human MCF7 cells assessed as accumulation at pre-G phase at IC50 after 24 hrs by flow cytometric analysis relative to control; format: functional
MCF7 [15] = experiment: Cytotoxicity against human MCF7 cells assessed as growth inhibition after 72 hrs by Sulforhodamine B colorimetric assay; format: functional, cell-based; details: MCF7, 72 h
[16] = target: Cyclin-dependent kinase 2/cyclin E1 (Homo sapiens, UniProt P24941); experiment: Inhibition of GST-tagged recombinant human CDK2/cyclin E expressed in insect SF-9 cells after 10 mins by scintillation counting analysis in presence of [gamma-33P]-ATP; design: species or system Sf9

Compound	IC50 (HepG2 [1]) [µM]	IC50 [2] [µM]	IC50 (MCF7 [3]) [µM]	other results
COc1ccc2c(c1)/C(=N/NC(=O)c1cncc(C(=O)N/N=C3\C(=O)Nc4ccc(OC)cc43)c1)C(=O)N2	36.5	45.4	66.5	
O=C1Nc2ccc(F)cc2/C1=N/Nc1nc(-c2ccccc2)nc2ccccc12				IC50 (HepG2 [4]): 1 µM
Cc1ccc2c(c1)/C(=N/NC(=O)N/N=C1\C(=O)Nc3ccc(C)cc31)C(=O)N2				IC50 (L1210): 16 µM
Cc1ccc2c(c1)/C(=N/NC(=O)C(=O)N/N=C1\C(=O)Nc3ccc(C)cc31)C(=O)N2	> 100	> 100	55.9	
O=C1Nc2ccc([N+](=O)[O-])cc2/C1=N/NC(=O)c1cncc(C(=O)N/N=C2\C(=O)Nc3ccc([N+](=O)[O-])cc32)c1	75.9	> 100	88.8	
COc1ccc2c(c1)/C(=N/NC(=O)c1[nH]c(C)c(C(=O)N/N=C3\C(=O)Nc4ccc(OC)cc43)c1C)C(=O)N2	83.5	> 100	78.8	
O=C1Nc2ccc(Cl)cc2/C1=N/N=C1\C(=O)N(c2ccccc2)c2ccccc21				IC50 [5]: 6.79 µM; IC50 [6]: 6.07 µM
Cc1[nH]c(C(=O)N/N=C2\C(=O)Nc3ccc([N+](=O)[O-])cc32)c(C)c1C(=O)N/N=C1\C(=O)Nc2ccc([N+](=O)[O-])cc21	86.9	> 100	> 100	
Cc1c(C(=O)N/N=C2\C(=O)Nc3ccccc32)c(C)n(C)c1C(=O)N/N=C1\C(=O)Nc2ccccc21	> 100	> 100	> 100	
Cc1[nH]c(C(=O)N/N=C2\C(=O)Nc3ccccc32)c(C)c1C(=O)N/N=C1\C(=O)Nc2ccccc21	30.1	76.5	69.2	
Cc1ccc2c(c1)/C(=N/NC(=O)c1[nH]c(C)c(C(=O)N/N=C3\C(=O)Nc4ccc(C)cc43)c1C)C(=O)N2	> 100	45.9	46.1	
Cc1[nH]c(C(=O)N/N=C2\C(=O)Nc3ccc(Br)cc32)c(C)c1C(=O)N/N=C1\C(=O)Nc2ccc(Br)cc21	32.4	37.3	36.7	
O=C1Nc2ccc(F)cc2/C1=N/NC(=O)c1cncc(C(=O)N/N=C2\C(=O)Nc3ccc(F)cc32)c1	76.3	24.5	38	
O=C(N/N=C1\C(=O)Nc2ccc([N+](=O)[O-])cc21)C(=O)N/N=C1\C(=O)Nc2ccc([N+](=O)[O-])cc21	25.8	56.2	91.2	
COc1ccc2c(c1)/C(=N/NC(=O)c1c(C)c(C(=O)N/N=C3\C(=O)Nc4ccc(OC)cc43)n(C)c1C)C(=O)N2	6.99	3.31	1.84	fold change (FC) (MCF7 [7]): 6.7; fold change (FC) (MCF7 [8]): 1.83; Activity (MCF7 [9]): 74.5%; Activity (MCF7 [10]): 0.36%; Activity (MCF7 [11]): 18.5%; Activity (MCF7 [12]): 0.18%; Activity (MCF7 [13]): 25%; fold change (FC) (MCF7 [14]): 5
O=C(N/N=C1\C(=O)Nc2ccc(Br)cc21)C(=O)N/N=C1\C(=O)Nc2ccc(Br)cc21	77.8	98.7	91.9	
Cc1[nH]c(C(=O)N/N=C2\C(=O)Nc3ccc(F)cc32)c(C)c1C(=O)N/N=C1\C(=O)Nc2ccc(F)cc21	78.4	77	76.3	
Cc1ccc2c(c1)/C(=N/NC(=O)c1c(C)c(C(=O)N/N=C3\C(=O)Nc4ccc(C)cc43)n(C)c1C)C(=O)N2	22.1	38.6	29.9	
O=C1Nc2ccccc2/C1=N/NC(=O)c1cncc(C(=O)N/N=C2\C(=O)Nc3ccccc32)c1	72.7	39.2	39.1	
COc1ccc(-c2nc(N/N=C3\C(=O)Nc4ccc(Cl)cc43)c3ccccc3n2)cc1OC				IC50 (MCF7 [15]): 2.1 µM
O=C1Nc2ccc(Br)cc2/C1=N/NC(=O)c1cncc(C(=O)N/N=C2\C(=O)Nc3ccc(Br)cc32)c1	30.1	23.7	34.5	
COc1cccc2c1C(=O)c1c(O)c3c(c(O)c1C2=O)C[C@@](O)(C(=O)CO)C[C@@H]3O[C@H]1C[C@H](N)[C@H](O)[C@H](C)O1 [DOXORUBICIN]	3.56	3.7		
O=C1/C(=C2\Nc3ccccc3C2=O)Nc2ccccc21 [INDIGO]				IC50 [16]: 1 µM
